Data published in ChEMBL document CHEMBL1287747, “Highly active antimycobacterial derivatives of benzoxazine” (2010).
In brackets after ≈: the same amount, converted by molar mass.

Columns and labels:
Assay type in all cases: functional
[1] = system: Mycobacterium tuberculosis; experiment: Antimycobacterial activity against Mycobacterium tuberculosis CNCTC My 331/88 after 21 days by microdilution method; conditions: CNCTC My 331/88, 504 h
Summary of the method: (§1)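 Strains from the Czech National Collection of Type Cultures, tested by dilution micromethod in Šula semisynthetic medium. Incubated at 37 °C and read at 14 and 21 days. MIC is the lowest concentration inhibiting growth.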

[2] = system: Mycobacterium avium; experiment: Antimycobacterial activity against Mycobacterium avium CNCTC My 330/88 after 21 days by microdilution method; conditions: CNCTC My 330/88, 504 h; summary of the method: as §1
[3] = system: Mycobacterium kansasii; experiment: Antimycobacterial activity against Mycobacterium kansasii 6509/96 after 21 days by microdilution method; conditions: 6509/96, 504 h
Summary of the method: (§2)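 Clinical isolate that, unlike the standard strain, is not isoniazid-resistant. Tested by dilution micromethod in Šula semisynthetic medium, with compounds added in DMSO at final 1000 down to 0.25 µmol/L in twofold steps. Löwenstein-Jensen plate used as inoculum sterility and growth control. Incubated at 37 °C and read at 14 and 21 days. MIC is the lowest concentration inhibiting growth.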

[4] = system: Mycobacterium tuberculosis; experiment: Antimycobacterial activity against Mycobacterium tuberculosis CNCTC My 331/88 after 14 days by microdilution method; conditions: CNCTC My 331/88, 336 h; summary of the method: as §1
[5] = system: Mycobacterium kansasii; experiment: Antimycobacterial activity against Mycobacterium kansasii CNCTC My 235/80 after 14 days by microdilution method; conditions: CNCTC My 235/80, 336 h; summary of the method: as §1
[6] = system: Mycobacterium avium; experiment: Antimycobacterial activity against Mycobacterium avium CNCTC My 330/88 after 14 days by microdilution method; conditions: CNCTC My 330/88, 336 h; summary of the method: as §1
[7] = system: Mycobacterium kansasii; experiment: Antimycobacterial activity against Mycobacterium kansasii CNCTC My 235/80 after 21 days by microdilution method; conditions: CNCTC My 235/80, 504 h; summary of the method: as §1
[8] = system: Mycobacterium kansasii; experiment: Antimycobacterial activity against Mycobacterium kansasii 6509/96 after 14 days by microdilution method; conditions: 6509/96, 336 h; summary of the method: as §2

SMILES	MIC [1] [µM]	MIC [2] [µM]	MIC [3] [µM]	MIC [4] [µM]	MIC [5] [µM]	MIC [6] [µM]	MIC [7] [µM]	MIC [8] [µM]
CCc1ccc(-n2c(=O)oc3ccc(Br)cc3c2=S)cc1	0.5 (≈ 0.181 µg/mL)	32 (≈ 11.6 µg/mL)	8 (≈ 2.9 µg/mL)	0.5 (≈ 0.181 µg/mL)	8 (≈ 2.9 µg/mL)	32 (≈ 11.6 µg/mL)	16 (≈ 5.8 µg/mL)	4 (≈ 1.45 µg/mL)
CCc1ccc(-n2c(=O)oc3ccc(Cl)cc3c2=S)cc1	0.5 (≈ 0.159 µg/mL)	16 (≈ 5.08 µg/mL)	4 (≈ 1.27 µg/mL)	0.5 (≈ 0.159 µg/mL)	8 (≈ 2.54 µg/mL)	16 (≈ 5.08 µg/mL)	8 (≈ 2.54 µg/mL)	4 (≈ 1.27 µg/mL)
CCc1ccc(-n2c(=O)oc3cc(Cl)ccc3c2=S)cc1	0.5 (≈ 0.159 µg/mL)	8 (≈ 2.54 µg/mL)	8 (≈ 2.54 µg/mL)	0.5 (≈ 0.159 µg/mL)	8 (≈ 2.54 µg/mL)	8 (≈ 2.54 µg/mL)	8 (≈ 2.54 µg/mL)	8 (≈ 2.54 µg/mL)
CC(C)c1ccc(-n2c(=O)oc3ccc(Br)cc3c2=S)cc1	0.5 (≈ 0.188 µg/mL)	8 (≈ 3.01 µg/mL)	8 (≈ 3.01 µg/mL)	0.25 (≈ 0.0941 µg/mL)	32 (≈ 12 µg/mL)	4 (≈ 1.51 µg/mL)	62.5 (≈ 23.5 µg/mL)	4 (≈ 1.51 µg/mL)
CC(C)c1ccc(-n2c(=O)oc3ccc(Cl)cc3c2=S)cc1	1 (≈ 0.332 µg/mL)	125 (≈ 41.5 µg/mL)	2 (≈ 0.664 µg/mL)	0.5 (≈ 0.166 µg/mL)	8 (≈ 2.65 µg/mL)	32 (≈ 10.6 µg/mL)	16 (≈ 5.31 µg/mL)	1 (≈ 0.332 µg/mL)
CC(C)c1ccc(-n2c(=O)oc3cc(Cl)ccc3c2=S)cc1	1 (≈ 0.332 µg/mL)	8 (≈ 2.65 µg/mL)	8 (≈ 2.65 µg/mL)	0.5 (≈ 0.166 µg/mL)	8 (≈ 2.65 µg/mL)	8 (≈ 2.65 µg/mL)	8 (≈ 2.65 µg/mL)	4 (≈ 1.33 µg/mL)
CC(C)c1ccc(-n2c(=O)oc3ccc(F)cc3c2=S)cc1	0.5 (≈ 0.158 µg/mL)	1 (≈ 0.315 µg/mL)	4 (≈ 1.26 µg/mL)	0.25 (≈ 0.0788 µg/mL)	2 (≈ 0.631 µg/mL)	0.5 (≈ 0.158 µg/mL)	4 (≈ 1.26 µg/mL)	4 (≈ 1.26 µg/mL)
Cc1ccc2c(=S)n(-c3ccc(C(C)C)cc3)c(=O)oc2c1	0.5 (≈ 0.156 µg/mL)	1 (≈ 0.311 µg/mL)	2 (≈ 0.623 µg/mL)	0.25 (≈ 0.0779 µg/mL)	2 (≈ 0.623 µg/mL)	0.5 (≈ 0.156 µg/mL)	4 (≈ 1.25 µg/mL)	1 (≈ 0.311 µg/mL)
CCC(C)c1ccc(-n2c(=O)oc3ccc(Br)cc3c2=S)cc1 (configuration not stated)	0.5 (≈ 0.195 µg/mL)	32 (≈ 12.5 µg/mL)	4 (≈ 1.56 µg/mL)	0.25 (≈ 0.0976 µg/mL)	4 (≈ 1.56 µg/mL)	16 (≈ 6.24 µg/mL)	8 (≈ 3.12 µg/mL)	2 (≈ 0.781 µg/mL)
CCC(C)c1ccc(-n2c(=O)oc3ccc(Cl)cc3c2=S)cc1 (configuration not stated)	1 (≈ 0.346 µg/mL)	32 (≈ 11.1 µg/mL)	8 (≈ 2.77 µg/mL)	0.5 (≈ 0.173 µg/mL)	8 (≈ 2.77 µg/mL)	32 (≈ 11.1 µg/mL)	8 (≈ 2.77 µg/mL)	4 (≈ 1.38 µg/mL)
CCC(C)c1ccc(-n2c(=O)oc3ccc(F)cc3c2=S)cc1 (configuration not stated)	0.5 (≈ 0.165 µg/mL)	1 (≈ 0.329 µg/mL)	4 (≈ 1.32 µg/mL)	0.25 (≈ 0.0823 µg/mL)	4 (≈ 1.32 µg/mL)	1 (≈ 0.329 µg/mL)	4 (≈ 1.32 µg/mL)	2 (≈ 0.659 µg/mL)
CCC(C)c1ccc(-n2c(=O)oc3cc(C)ccc3c2=S)cc1 (configuration not stated)	0.5 (≈ 0.163 µg/mL)	0.5 (≈ 0.163 µg/mL)	1 (≈ 0.325 µg/mL)	0.25 (≈ 0.0814 µg/mL)	1 (≈ 0.325 µg/mL)	0.5 (≈ 0.163 µg/mL)	2 (≈ 0.651 µg/mL)	0.5 (≈ 0.163 µg/mL)
CC(C)(C)c1ccc(-n2c(=O)oc3ccc(Cl)cc3c2=S)cc1	0.5 (≈ 0.173 µg/mL)	2 (≈ 0.692 µg/mL)	8 (≈ 2.77 µg/mL)	0.25 (≈ 0.0865 µg/mL)	8 (≈ 2.77 µg/mL)	1 (≈ 0.346 µg/mL)	8 (≈ 2.77 µg/mL)	4 (≈ 1.38 µg/mL)
CC(C)(C)c1ccc(-n2c(=O)oc3ccc(F)cc3c2=S)cc1	0.5 (≈ 0.165 µg/mL)	1 (≈ 0.329 µg/mL)	8 (≈ 2.64 µg/mL)	0.25 (≈ 0.0823 µg/mL)	4 (≈ 1.32 µg/mL)	0.5 (≈ 0.165 µg/mL)	8 (≈ 2.64 µg/mL)	8 (≈ 2.64 µg/mL)
Cc1ccc2c(=S)n(-c3ccc(C(C)(C)C)cc3)c(=O)oc2c1	0.5 (≈ 0.163 µg/mL)	0.5 (≈ 0.163 µg/mL)	1 (≈ 0.325 µg/mL)	0.25 (≈ 0.0814 µg/mL)	2 (≈ 0.651 µg/mL)	0.25 (≈ 0.0814 µg/mL)	2 (≈ 0.651 µg/mL)	1 (≈ 0.325 µg/mL)
CCc1ccc(-n2c(=S)oc3ccc(Cl)cc3c2=S)cc1	0.5 (≈ 0.167 µg/mL)	16 (≈ 5.34 µg/mL)	6 (≈ 2 µg/mL)	0.5 (≈ 0.167 µg/mL)	8 (≈ 2.67 µg/mL)	8 (≈ 2.67 µg/mL)	8 (≈ 2.67 µg/mL)	4 (≈ 1.34 µg/mL)
CCc1ccc(-n2c(=S)oc3cc(Cl)ccc3c2=S)cc1	0.5 (≈ 0.167 µg/mL)	8 (≈ 2.67 µg/mL)	16 (≈ 5.34 µg/mL)	0.5 (≈ 0.167 µg/mL)	8 (≈ 2.67 µg/mL)	4 (≈ 1.34 µg/mL)	16 (≈ 5.34 µg/mL)	8 (≈ 2.67 µg/mL)
CC(C)c1ccc(-n2c(=S)oc3ccc(Br)cc3c2=S)cc1	1 (≈ 0.392 µg/mL)	16 (≈ 6.28 µg/mL)	8 (≈ 3.14 µg/mL)	0.5 (≈ 0.196 µg/mL)	32 (≈ 12.6 µg/mL)	8 (≈ 3.14 µg/mL)	62.5 (≈ 24.5 µg/mL)	4 (≈ 1.57 µg/mL)
CC(C)c1ccc(-n2c(=S)oc3ccc(Cl)cc3c2=S)cc1	1 (≈ 0.348 µg/mL)	125 (≈ 43.5 µg/mL)	2 (≈ 0.696 µg/mL)	0.5 (≈ 0.174 µg/mL)	8 (≈ 2.78 µg/mL)	32 (≈ 11.1 µg/mL)	16 (≈ 5.57 µg/mL)	1 (≈ 0.348 µg/mL)
